How the values were obtained:
[1] = tested on: Staphylococcus aureus; experiment: Bactericidal activity against Staphylococcus aureus ATCC 25923 assessed as log reduction in bacterial count at 100 times MIC after 24 hrs by time-kill assay; type: functional
How it was run: (§1)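 Broth time-kill: MSSA at 10⁶ CFU/ml exposed to a wide range of dicloxacillin concentrations. CFU counted after 5 and 24 h and expressed as change in log₁₀ CFU/ml from time zero. Multiples refer to the MIC by CLSI microdilution at pH 7.4. n = 3.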

[2] = Ratio of fAUC (24 hrs) in NMRI mouse at 80 mg/kg administered every 8 hrs to MIC for Staphylococcus aureus E19977; type: functional
How it was run: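 Modeled free AUC over 24 h divided by the MIC, not measured directly. Single subcutaneous DCX doses were given to NMRI mice, and plasma was assayed by S. lutea bioassay. Noncompartmental analysis used trapezoidal mean points plus a fitted monoexponential extrapolated to 24 h. Free fraction came from a square-root fit to plasma ultrafiltration binding (10–400 mg/liter spike, 1 h, 37°C). The MIC was measured by broth microdilution at pH 7.4.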

[3] = Cmax in NMRI mouse at 300 mg/kg, sc; type: ADME, organism-based; parameters: dose 300 mg/kg, route subcutaneous; settings: in vivo
How it was run: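 Single subcutaneous dicloxacillin doses were given to NMRI mice. EDTA plasma was assayed by microbiological bioassay with S. lutea ATCC 9391 (detection limit 1.5 mg/liter, linear to 100 mg/liter, CV ~5%). Cmax was obtained by noncompartmental analysis.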

[4] = tested on: Staphylococcus aureus; experiment: Bactericidal activity against Staphylococcus aureus E19977 assessed as log reduction in bacterial count at 10 times MIC after 24 hrs by time-kill assay; type: functional; how it was run: as §1

Which FC [1] does the source give for `Cc1onc(-c2c(Cl)cccc2Cl)c1C(=O)N[C@@H]1C(=O)N2[C@@H]1SC(C)(C)[C@@H]2C(=O)O` [DICLOXACILLIN] here?
The FC was 3.

What about the fAUC/MIC [2] of the same compound?
The fAUC/MIC was 63.49 h.

What about the Cmax [3] of the same compound?
The Cmax was 529 µg/mL.

What about the FC [4] of the same compound?
Its FC is 3.

Source: ChEMBL document CHEMBL1255483, “Intra- and extracellular activities of dicloxacillin against Staphylococcus aureus in vivo and in vitro” (Antimicrob Agents Chemother, 2010)
